Laboratory results as given in ChEMBL document CHEMBL1144737, “Synthesis and antifungal activity of novel sulfoxide derivatives containing trimethoxyphenyl substituted 1,3,4-thiadiazole and 1,3,4-oxadiazole moiety” (Bioorg Med Chem, 2008).

Legend:
Format in all cases: functional
Fusarium graminearum = test: Antifungal activity against Gibberella zeae at 50 ug/ml by poison plate technique
How it was run: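 Poison-plate (mycelial growth rate) test at a single final concentration in PDA. Fungus was pre-grown 4 days at 27±1 °C, and a 4 mm mycelial plug was placed at the plate centre and incubated 5 days at 27±1 °C. Acetone in sterile water was the untreated control. Triplicate plates were used; inhibition % = (C−T)/(C−0.4)×100 from colony diameters.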

Fusarium oxysporum = test: Antifungal activity against Fusarium oxysporum at 50 ug/ml by poison plate technique
How it was run: (§1)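 Poison plate method. Compound in PDA at 50 µg/mL final. Fungi precultured on PDA at 27 ± 1 °C for 4 days, then a ~4 mm mycelial disc was placed in the plate centre and incubated at 27 ± 1 °C for 5 days. Acetone in sterile water was the blank and hymexazol the positive control. Three replicates. Colony diameter was measured and I(%) = [(C − T)/(C − 0.4)] × 100.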

Cytospora = test: Antifungal activity against Cytospora mandshurica at 50 ug/ml by poison plate technique; how it was run: as §1

Structure (SMILES) | inhibition at 50 µg/mL (Fusarium graminearum) | inhibition at 50 µg/mL (Fusarium oxysporum) | inhibition at 50 µg/mL (Cytospora)
COc1cc(-c2nnc([S+]([O-])Cc3cccc(F)c3)o2)cc(OC)c1OC (centres undefined) | 7.29% | -0.88% | -0.31%
COc1cc(-c2nnc([S+]([O-])Cc3ccccc3Cl)o2)cc(OC)c1OC (centres undefined) | 7.79% | 7.04% | -0.33%
COc1cc(-c2nnc([S+]([O-])Cc3cccc(F)c3)s2)cc(OC)c1OC (centres undefined) | 14.9% | 11.7% | 12%
COc1cc(-c2nnc([S+]([O-])Cc3ccc(Cl)nc3)o2)cc(OC)c1OC (centres undefined) | 31.9% | 14.9% | 11.9%
COc1cccc(C[S+]([O-])c2nnc(-c3cc(OC)c(OC)c(OC)c3)o2)c1 (centres undefined) | 37.7% | 30.5% | 25.7%
COc1cc(-c2nnc([S+]([O-])Cc3ccccc3F)o2)cc(OC)c1OC (centres undefined) | 11.3% | 4.4% | 2.82%
COc1cc(-c2nnc([S+]([O-])Cc3cccc([N+](=O)[O-])c3)s2)cc(OC)c1OC (centres undefined) | 5.45% | 3.31% | 6.63%
COc1ccccc1C[S+]([O-])c1nnc(-c2cc(OC)c(OC)c(OC)c2)o1 (centres undefined) | 29.9% | 32.3% | 18.2%
